{"data": "Published values gathered from unrelated publications", "cell line": "A549", "read-out": "cell growth or viability", "note": "Lines come from different studies, so protocols differ."}
{"Structure (SMILES)": "CCCCNC(=O)Nc1ccc(-c2ccc3ncn(CCCC)c(=O)c3c2)cn1", "technique": "CCK-8", "time": "72 h", "endpoint": "IC50", "result": "1.39 µM"}
{"Structure (SMILES)": "O=C(Nc1ccc(-c2cn(Cc3ccc(Cl)cc3)nn2)cc1)Nc1ccccc1Br", "technique": "CCK-8", "concentration": "50 µM", "time": "72 h", "endpoint": "viability", "result": "107%"}
{"Structure (SMILES)": "COc1ccc(NC(=O)NCc2cn(Cc3ccc(C)cc3)nn2)cc1", "technique": "CCK-8", "concentration": "50 µM", "time": "72 h", "endpoint": "viability", "result": "71.5%"}
{"Structure (SMILES)": "CCCCn1cnc2ccc(-c3ccc(NC(=O)CCC)nc3)cc2c1=O", "technique": "CCK-8", "time": "72 h", "endpoint": "IC50", "result": "3.19 µM"}
{"Structure (SMILES)": "CCCCCCCCCCCCCCCCCCOc1ccccc1CC(=O)OCC[N+](CC)(CC)CC", "technique": "SRB", "concentration": "10 µM", "endpoint": "inhibition", "result": "70.7%"}
{"Structure (SMILES)": "NCCC(=O)Nc1ccccc1/N=c1\\cc(-c2ccc3nc(N)oc3c2)oc2cc(O)ccc12", "technique": "CCK-8", "concentration": "1 µM", "endpoint": "inhibition", "result": "23.2%"}
{"Structure (SMILES)": "CCCCCCCCCCCCCCCCCCOc1ccccc1CC(=O)OCC[N+]1(C)CCOCC1", "technique": "SRB", "concentration": "10 µM", "endpoint": "inhibition", "result": "37.4%"}
{"Structure (SMILES)": "COc1cccc(NC(=O)Nc2nc3cc(-c4ccc5ncn(CCC6CCCCC6)c(=O)c5c4)ccc3s2)c1", "technique": "MTT", "time": "72 h", "endpoint": "IC50", "result": "1.27 µM"}
{"Structure (SMILES)": "CCCn1cnc2ccc(-c3ccc(NC(=O)CNCC)nc3)cc2c1=O", "technique": "CCK-8", "time": "72 h", "endpoint": "IC50", "result": "3.42 µM"}
{"Structure (SMILES)": "COc1ccc(NC(=O)Nc2cccc(-c3cn(Cc4cccc(Cl)c4)nn3)c2)cc1", "technique": "CCK-8", "concentration": "20 µM", "time": "72 h", "endpoint": "viability", "result": "141%"}
{"Structure (SMILES)": "CCCCCCCCCCCCCCCCCCOc1ccc(CC(=O)OCC[N+](CC)(CC)CC)cc1", "technique": "SRB", "concentration": "10 µM", "endpoint": "inhibition", "result": "21.2%"}
{"Structure (SMILES)": "O=C(Nc1ccc(Cl)cc1)Nc1ccc(-c2cn(Cc3cccc(Cl)c3)nn2)cc1", "technique": "CCK-8", "concentration": "20 µM", "time": "72 h", "endpoint": "viability", "result": "64.6%"}
{"Structure (SMILES)": "N#CSCCCCOc1ccc2c(-c3ccccc3)cc(=O)oc2c1", "technique": "SRB", "endpoint": "GI50", "result": "36 µM"}
{"Structure (SMILES)": "C[C@H](N)C(=O)Nc1ccccc1/N=c1\\cc(-c2ccc3c(c2)OCCO3)oc2c(N)cccc12", "technique": "CCK-8", "concentration": "1 µM", "endpoint": "inhibition", "result": "0.27%"}
{"Structure (SMILES)": "CCCCCC(=O)Nc1ccc(-c2ccc3ncn(CC4CC4)c(=O)c3c2)cn1", "technique": "CCK-8", "time": "72 h", "endpoint": "IC50", "result": "0.25 µM"}
{"Structure (SMILES)": "COc1cccc2c1C(=O)c1c(O)c3c(c(O)c1C2=O)C[C@@](O)(C(=O)CO)C[C@@H]3O[C@H]1C[C@H](N)[C@H](O)[C@H](C)O1", "technique": "MTT", "time": "72 h", "endpoint": "IC50", "result": "0.52 µM"}
{"Structure (SMILES)": "O=C(NCc1cn(Cc2cccc(Cl)c2)nn1)Nc1ccc(Cl)cc1", "technique": "CCK-8", "concentration": "50 µM", "time": "72 h", "endpoint": "viability", "result": "79.5%"}
{"Structure (SMILES)": "CCCCCCCCCCCCCCCCCCOc1ccccc1CC(=O)OCCC[N+](C)(C)C", "technique": "SRB", "concentration": "10 µM", "endpoint": "inhibition", "result": "45.8%"}
{"Structure (SMILES)": "O=C(Nc1cccc(-c2cn(Cc3ccc(Cl)cc3)nn2)c1)Nc1ccccc1Br", "technique": "CCK-8", "concentration": "20 µM", "time": "72 h", "endpoint": "viability", "result": "159%"}
{"Structure (SMILES)": "CCCn1cnc2ccc(-c3ccc(N4CCCC4=O)nc3)cc2c1=O", "technique": "CCK-8", "time": "72 h", "endpoint": "IC50", "result": "> 10 µM"}
{"Structure (SMILES)": "COc1ccc(NC(=O)Nc2cccc(-c3cn(Cc4ccc(Br)cc4)nn3)c2)cc1", "technique": "CCK-8", "concentration": "20 µM", "time": "72 h", "endpoint": "viability", "result": "152%"}
{"Structure (SMILES)": "CCOc1ccc(C(=O)CC(SCc2ccc(Cl)cc2)C(=O)OC)cc1 (centres unmarked)", "technique": "MTT", "time": "48 h", "endpoint": "EC50", "result": "> 250 µM"}
{"Structure (SMILES)": "NCC(=O)Nc1ccccc1/N=c1\\cc(-c2ccc3c(c2)OCO3)oc2ccccc12", "technique": "CCK-8", "concentration": "1 µM", "endpoint": "inhibition", "result": "-5.88%"}
{"Structure (SMILES)": "CCCCC(=O)Nc1cc(F)c(-c2ccc3ncn(CCC)c(=O)c3c2)cn1", "technique": "CCK-8", "time": "72 h", "endpoint": "IC50", "result": "1.58 µM"}
{"Structure (SMILES)": "CC(C)(C)[C@H](N)C(=O)Nc1ccccc1/N=c1\\cc(-c2ccc3c(c2)OCO3)oc2ccccc12", "technique": "CCK-8", "concentration": "1 µM", "endpoint": "inhibition", "result": "3.13%"}
{"Structure (SMILES)": "COc1ccc(NC(=O)NCc2cn(Cc3ccccc3C)nn2)cc1", "technique": "CCK-8", "concentration": "50 µM", "time": "72 h", "endpoint": "viability", "result": "68%"}
{"Structure (SMILES)": "O=C(Nc1cccc(-c2cn(Cc3ccc(Br)cc3)nn2)c1)Nc1ccccc1Br", "technique": "CCK-8", "concentration": "20 µM", "time": "72 h", "endpoint": "viability", "result": "130%"}
{"Structure (SMILES)": "CCNC(=O)Nc1nc2cc(-c3ccc4ncn(Cc5ccccc5)c(=O)c4c3)ccc2s1", "technique": "MTT", "time": "72 h", "endpoint": "IC50", "result": "11 µM"}
{"Structure (SMILES)": "Cc1cccc(NC(=O)Nc2ccc(-c3ccc4ncn(Cc5ccccc5)c(=O)c4c3)cn2)c1", "technique": "CCK-8", "time": "72 h", "endpoint": "IC50", "result": "> 10 µM"}
{"Structure (SMILES)": "COc1ccc2/c(=N/c3ccccc3NC(=O)[C@@H](N)C(C)(C)C)cc(-c3ccc4c(c3)OCCO4)oc2c1", "technique": "CCK-8", "concentration": "1 µM", "endpoint": "inhibition", "result": "6.77%"}
{"Structure (SMILES)": "O=C(NCc1cn(Cc2ccc(Cl)cc2)nn1)Nc1ccc(Cl)cc1", "technique": "CCK-8", "concentration": "20 µM", "time": "72 h", "endpoint": "viability", "result": "61.7%"}
{"Structure (SMILES)": "CCCCCCCCCCCCCCCCCCOc1cccc(CC(=O)OCC[N+]2(C)CCOCC2)c1", "technique": "SRB", "concentration": "10 µM", "endpoint": "inhibition", "result": "7.62%"}
{"Structure (SMILES)": "[NH2][Pt]([NH2])([Cl])[Cl]", "technique": "SRB", "endpoint": "GI50", "result": "4.9 µM"}
{"Structure (SMILES)": "COc1ccc(NC(=O)Nc2ccc(-c3cn(Cc4ccc(Cl)cc4)nn3)cc2)cc1", "technique": "CCK-8", "concentration": "20 µM", "time": "72 h", "endpoint": "viability", "result": "102%"}
{"Structure (SMILES)": "CCCCC(=O)Nc1ccc(-c2ccc3ncn(CC#N)c(=O)c3c2)cn1", "technique": "CCK-8", "time": "72 h", "endpoint": "IC50", "result": "> 10 µM"}
{"Structure (SMILES)": "COc1ccc(NC(=O)Nc2ccc(-c3cn(Cc4ccc(Br)cc4)nn3)cc2)cc1", "technique": "CCK-8", "concentration": "20 µM", "time": "72 h", "endpoint": "viability", "result": "102%"}
{"Structure (SMILES)": "O=C(Nc1ccc(-c2cn(Cc3ccc(Br)cc3)nn2)cc1)Nc1ccccc1Br", "technique": "CCK-8", "concentration": "50 µM", "time": "72 h", "endpoint": "viability", "result": "89%"}
{"Structure (SMILES)": "CCCCCCCCCCCCCCCCCCOc1ccc(CC(=O)OCC[N+]2(C)CCCCC2)cc1", "technique": "SRB", "concentration": "10 µM", "endpoint": "inhibition", "result": "11.1%"}
{"Structure (SMILES)": "N[C@@H](CO)C(=O)Nc1ccccc1/N=c1\\cc(-c2ccc3c(c2)OCO3)oc2ccccc12", "technique": "CCK-8", "concentration": "1 µM", "endpoint": "inhibition", "result": "-0.16%"}
{"Structure (SMILES)": "O=C(Nc1ccc(Cl)cc1)Nc1cccc(-c2cn(Cc3cccc(Br)c3)nn2)c1", "technique": "CCK-8", "concentration": "50 µM", "time": "72 h", "endpoint": "viability", "result": "145%"}
{"Structure (SMILES)": "C[C@H](N)C(=O)Nc1ccccc1/N=c1\\cc(-c2ccc3c(c2)OCCO3)oc2c([N+](=O)[O-])cccc12", "technique": "CCK-8", "concentration": "1 µM", "endpoint": "inhibition", "result": "0.38%"}
{"Structure (SMILES)": "O=C(Nc1ccc(Cl)cc1)Nc1ccc(-c2cn(Cc3ccc(Br)cc3)nn2)cc1", "technique": "CCK-8", "concentration": "20 µM", "time": "72 h", "endpoint": "viability", "result": "69.1%"}
{"Structure (SMILES)": "COc1ccc(NC(=O)NCc2cn(Cc3ccc(Cl)cc3)nn2)cc1", "technique": "CCK-8", "concentration": "20 µM", "time": "72 h", "endpoint": "viability", "result": "71.9%"}
{"Structure (SMILES)": "C[C@H](N)C(=O)Nc1ccccc1/N=c1\\cc(-c2ccc3c(c2)OCCO3)oc2cc(F)ccc12", "technique": "CCK-8", "concentration": "1 µM", "endpoint": "inhibition", "result": "-0.65%"}
